The text below walks through data of ChEMBL document CHEMBL4513216, “Probing the Open Global Health Chemical Diversity Library for Multistage-Active Starting Points for Next-Generation Antimalarials” (ACS Infect Dis, 2020).

This data set can be described thus: Toxicity liver stage against HepG2, at 10uM. Conditions: human, HepG2-A16-CD81EGFP cells; read-out: INHIBITION
Details: test concentration 10 uM, cell line HepG2-A16-CD81EGFP. The format is cell-based. In a few lines: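 Uninfected HepG2-A16-CD81EGFP cells, 3 × 10^3 per well, 1536-well, plated on prespotted compound at 10 μM final, parasite-free screening media added to match infected plates; puromycin 10 μM positive, DMSO 0.5% negative; run in parallel with 48 h PbLuc assay at 37 °C, 5% CO2; viability by CellTiter-Glo luminescence, normalized to controls.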
For `Cc1nn(CCO)c(C)c1CNCc1cccnc1N(C)C`, the cytotoxicity at 10 µM is -9.89%.

`Cc1cc(=O)[nH]c(NCCNC(=O)C(c2ccc(F)cc2)N(C)C)n1` (configuration not stated): the cytotoxicity at 10 µM was -29.5%.

Take `Cc1nc(C)n(C2CCCN(C(=O)c3ccc4c(c3)COC4)C2)n1` (configuration not stated): the cytotoxicity at 10 µM is -9.12%.

As for `COCc1ccccc1C(=O)N1CCN(C2=NCC(C)(C)S2)CC1`, the cytotoxicity at 10 µM amounted to 6.11%.

With `COc1ncccc1CNC(=O)NCc1ccco1`, the cytotoxicity at 10 µM is -12.8%.

As for `CN1CCC(c2ncc3c(n2)CCN(C(=O)CC2C=CCC2)C3)CC1` (configuration not stated), the cytotoxicity at 10 µM came to 1.68%.

As to `COc1cccc(CN2CC(O)CN(S(C)(=O)=O)CC2=O)c1OC` (configuration not stated), the cytotoxicity at 10 µM was -0.686%.

For the molecule `CNc1ccnc(NCCC(=O)Nc2ccccc2C)n1`, the cytotoxicity at 10 µM was -1.53%.

`Cn1cc2c(n1)C(COCC1CC1)CN(Cc1ccsc1)C2` (configuration not stated): the cytotoxicity at 10 µM was -76.1%.

As for `Cc1cnc(C(=O)NCC2CCOc3ccccc3C2)cn1` (configuration not stated), the cytotoxicity at 10 µM stood at 5.06%.

For the molecule `Cc1noc([C@@H]2C[C@H](NC(=O)NC(C)C)CN2C)n1`, the cytotoxicity at 10 µM was -10.1%.

Take `Cc1cccc(-c2noc(C)c2C(=O)NC2CCCOC2)c1` (configuration not stated): the cytotoxicity at 10 µM turned out to be 5.2%.

With `CSc1[nH]nc(NC(=O)c2ccccc2)c1C#N`, the cytotoxicity at 10 µM is -9.59%.

Take `CC(=O)N[C@@H]1CN(Cc2ccccc2-n2cccn2)C[C@H]1C(C)C`: the cytotoxicity at 10 µM amounted to 8.67%.

`COCc1nc2n(n1)CCCC2Nc1nc(C2CC2)ns1` (configuration not stated): the cytotoxicity at 10 µM worked out at 17%.

On to `O=C(O)c1ccccc1C1CCN(C2CCN(c3ccccc3)CC2)C1` (configuration not stated), for which the cytotoxicity at 10 µM was -14.5%.

In the case of `Cc1noc(C)c1CCC(=O)N1CCN(CCn2cncn2)CC1`, the cytotoxicity at 10 µM stood at 5.03%.

Turning to `CC(C)=CCCC(C)CN1CCC(n2cc(CO)nn2)CC1` (configuration not stated), the cytotoxicity at 10 µM was -6.37%.

For `CSc1cc2c(cc1NC(=O)NCC(C)(C)C(N)=O)OCCO2`, the cytotoxicity at 10 µM was -10.9%.

Take `Cc1cnn(CC2CCCCN2C(=O)c2nccnc2N)c1` (configuration not stated): the cytotoxicity at 10 µM is -3.03%.

For the molecule `CN(Cc1nc2c(cnn2C)c(=O)[nH]1)Cc1ccco1`, the cytotoxicity at 10 µM was -8.11%.

For `Cc1c[nH]nc1C1CN(c2ncccn2)CCO1` (configuration not stated), the cytotoxicity at 10 µM was 4.37%.

For the molecule `CCC(C)c1csc(NC(=O)c2sc(-c3nnc[nH]3)nc2C)n1` (configuration not stated), the cytotoxicity at 10 µM is -35.5%.

Consider `COc1ccccc1CC1CCCN(C(=O)c2n[nH]c3c2CCC3)C1` (configuration not stated), for which the cytotoxicity at 10 µM worked out at 13.3%.

Consider `CCSC(C)c1nc(-c2ccc(C)nn2)no1` (configuration not stated), for which the cytotoxicity at 10 µM was -6.24%.

As to `Cc1cnn(CCCn2c(C)cc(C(F)(F)F)cc2=O)c1`, the cytotoxicity at 10 µM stood at 0.529%.

In the case of `CC(C)(C)n1ncc2c1NC(=O)CSC2c1ccc2c(c1)OCCO2` (configuration not stated), the cytotoxicity at 10 µM was -1.74%.

As for `COCC1CN(C(=O)Nc2cc(C(F)(F)F)ccc2F)CCO1` (configuration not stated), the cytotoxicity at 10 µM is 4.24%.

As to `O=C(c1ccc(Br)s1)N1CCN(Cc2ccc(OC(F)(F)F)cc2)CC1`, the cytotoxicity at 10 µM stood at 23.1%.

Turning to `O=C1CCC2(CCNCC2)CN1Cc1nncn1CCc1ccccc1`, the cytotoxicity at 10 µM is -10.1%.

Regarding `Cc1nnc2n1CCN(CC(O)CN1CCC(C)CC1)C2` (configuration not stated), the cytotoxicity at 10 µM is 2.78%.

As to `CC(C)(C)c1ncc(C(=O)NCCNC(=O)c2cccs2)s1`, the cytotoxicity at 10 µM is -1.56%.

Consider `COc1ccc([C@@H]2CN(c3cnccn3)C[C@H]2N(C)C)cc1`, for which the cytotoxicity at 10 µM was 6.55%.

With `O=C1CCOCCN1Cc1ccc(Cl)c(Cl)c1`, the cytotoxicity at 10 µM is 3.3%.

As for `Cc1cc(C[C@@H]2COC[C@@H]2NC(=O)Cn2c(=O)oc3ccccc32)on1`, the cytotoxicity at 10 µM was -14%.

As for `CCO[C@@H]1CCN(C(=O)c2ccc[nH]2)[C@@H]1Cc1cccnc1`, the cytotoxicity at 10 µM is -80.2%.

For the molecule `CS(=O)(=O)NCC(=O)NC1(c2ccc(Cl)c(Cl)c2)CC1`, the cytotoxicity at 10 µM is -10.7%.

Regarding `COCCn1cncc1Cn1cccc(C(F)(F)F)c1=O`, the cytotoxicity at 10 µM was -19.2%.

`Cn1nc2c(cc1=O)CN(Cc1nc(N)c3ccccc3n1)CC2`: the cytotoxicity at 10 µM was -8.86%.

For `CC(C)CCn1c(=O)n(CCn2cccc2)c2cc(C(=O)O)cnc21`, the cytotoxicity at 10 µM is -2.95%.

Regarding `Cc1noc(CCCC(=O)Nc2ncccc2Br)n1`, the cytotoxicity at 10 µM was -15.7%.

Turning to `Cc1nn(C)c2c(=O)n(C(C)C)c(NCC3CCCO3)nc12` (configuration not stated), the cytotoxicity at 10 µM stood at 13.9%.

Regarding `Cc1cc(C)c(CNC(=O)N(C)Cc2ccc(F)cc2)c(=O)[nH]1`, the cytotoxicity at 10 µM was -9.12%.

As for `O=S1(=O)CCC(N(Cc2nc(-c3ccccn3)no2)Cc2cccs2)C1` (configuration not stated), the cytotoxicity at 10 µM is -4.54%.

Regarding `CC(C)N1[C@@H](C(=O)NCC2CC2)C[C@@H]2CN(Cc3ccco3)C[C@@H]21`, the cytotoxicity at 10 µM worked out at 3.41%.

With `c1cc2c(cc1CN1CCN(Cc3noc(C4CC4)n3)CC1)OCO2`, the cytotoxicity at 10 µM is 15.8%.

Consider `Cc1cc(C)c(CNC(=O)N(C)Cc2ccoc2)c(=O)[nH]1`, for which the cytotoxicity at 10 µM is -6.02%.

Regarding `c1ccc2c(Cc3nnc([C@H]4CCN(CC5CC5)C4)o3)c[nH]c2c1`, the cytotoxicity at 10 µM worked out at 4.73%.

Consider `CC(C)(C)C(CCO)NC(=O)Nc1ccncc1` (configuration not stated), for which the cytotoxicity at 10 µM is -3.28%.

For the molecule `CC(C)c1nc(CN2CCCN(c3nccs3)CC2)no1`, the cytotoxicity at 10 µM is -11.5%.

Consider `COCc1cccc(NC(=O)NCCCN(C)S(C)(=O)=O)c1`, for which the cytotoxicity at 10 µM is -0.561%.

As to `Cc1nc(-c2ccc(Cl)s2)sc1C(=O)NC(C)(C)C(N)=O`, the cytotoxicity at 10 µM is -3.04%.

Regarding `CCc1nc(CN2CC[C@@](O)(CCOC)[C@H](C)C2)cs1`, the cytotoxicity at 10 µM was determined as 10%.

In the case of `CNc1ccc(CC2CCCN(C(=O)c3cccc(C)n3)C2)nn1` (configuration not stated), the cytotoxicity at 10 µM is -12.3%.

Consider `Cc1nnc(CN(Cc2ccccc2Br)C2CC2)o1`, for which the cytotoxicity at 10 µM is 5.2%.

Consider `O=C([C@@H]1CCCO1)N1CCN(Cc2ccncc2)c2ncccc2C1`, for which the cytotoxicity at 10 µM was -95.7%.

Regarding `COCCN1CCC2(CC1)CCN(Cc1ccccn1)CC2`, the cytotoxicity at 10 µM was -3.54%.

`CC(=O)Nc1nc(-c2ccc(F)cc2)c[nH]1`: the cytotoxicity at 10 µM was 2.41%.

On to `O=C1CCCN1CCCNCc1cc(O)c2cccc(F)c2n1`, for which the cytotoxicity at 10 µM was -1.16%.

Take `CN(CC1COc2ccccc2O1)C(=O)c1ccc(-c2cn[nH]c2)nc1` (configuration not stated): the cytotoxicity at 10 µM amounted to 5.37%.

With `CC(C)(C)OC(=O)NCC1CCCCN1Cc1ccncc1` (configuration not stated), the cytotoxicity at 10 µM stood at 9.04%.

As for `Cn1cnnc1C1CCCN(C(=O)COc2ccccc2Cl)C1` (configuration not stated), the cytotoxicity at 10 µM is -14.2%.

For the molecule `CN(C)CCOCc1nnc2n1CCN(Cc1ccsc1)C2`, the cytotoxicity at 10 µM amounted to 3.02%.

Regarding `COCCO[C@@H]1CCN(c2cc(OC)ncn2)[C@H]1Cc1cnn(C)c1`, the cytotoxicity at 10 µM is -142%.

With `O=C(c1cccc(S(=O)(=O)NCCCn2cccn2)c1)N1CCOCC1`, the cytotoxicity at 10 µM stood at 5.78%.

As for `CC(=O)N1CCC(c2cc(C(F)(F)F)nc3nccn23)CC1`, the cytotoxicity at 10 µM is -2.11%.

Consider `CCn1ncc(-c2nc3c[nH]n(CC)c-3n2)c1C`, for which the cytotoxicity at 10 µM worked out at 2.13%.

As to `Cc1ccsc1CN1C[C@@H]2COC[C@]2(COCC(=O)N(C)C)C1`, the cytotoxicity at 10 µM is -4.55%.

With `COCc1ccc(C(=O)N2CCCN(Cc3cscn3)CC2)cc1`, the cytotoxicity at 10 µM is -3.07%.

Turning to `Cc1cc(C)n(CCN2CCN(C(=O)c3ccccc3Br)CC2)n1`, the cytotoxicity at 10 µM is -4.86%.

In the case of `Cc1ccc(NC2CCN(C(=O)c3ccc(Cl)o3)CC2)nn1`, the cytotoxicity at 10 µM was -0.961%.

For the molecule `Cc1cc(=O)n(C)cc1NC(=O)NCc1cccc(F)c1`, the cytotoxicity at 10 µM is -5.3%.
